In ChEMBL document CHEMBL4811235, “Design, synthesis, biological evaluation and structure-activity relationship study of quinazolin-4(3H)-one derivatives as novel USP7 inhibitors” (Eur J Med Chem, 2021):
Active and inactive are the calls of the source. The rule behind the calls is not given here.

Experiments:
[1] = target: T1, Ubiquitin carboxyl-terminal hydrolase 7 (Homo sapiens, UniProt Q93009); assay: Inhibition of recombinant USP7 catalytic domain (unknown origin) using UbA10 as substrate incubated with substrate for 75 mins followed by compound addition and measured after 1 hr by TR-FRET assay relative to control; parameters: concentration or dose not given beside the values
Procedure, shortened: (§1)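 TR-FRET deubiquitinase assay. The recombinant USP7 catalytic domain was mixed with compound (from 2.5 mM DMSO stocks) in 50 mM HEPES pH 7.5 with 0.01% Triton X-100 for 10 min at 25 °C. The substrate was GST- and biotin-tagged Ub-A10, incubated for 75 min at 37 °C. Streptavidin-d2/anti-GST-Eu detection reagents were then added for 1 h at 25 °C and the signal read at […]/em 665 nm. IC50 came from regression.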
Target sequence in this assay (Q93009 whole entry, looked up, the tested form may be a part): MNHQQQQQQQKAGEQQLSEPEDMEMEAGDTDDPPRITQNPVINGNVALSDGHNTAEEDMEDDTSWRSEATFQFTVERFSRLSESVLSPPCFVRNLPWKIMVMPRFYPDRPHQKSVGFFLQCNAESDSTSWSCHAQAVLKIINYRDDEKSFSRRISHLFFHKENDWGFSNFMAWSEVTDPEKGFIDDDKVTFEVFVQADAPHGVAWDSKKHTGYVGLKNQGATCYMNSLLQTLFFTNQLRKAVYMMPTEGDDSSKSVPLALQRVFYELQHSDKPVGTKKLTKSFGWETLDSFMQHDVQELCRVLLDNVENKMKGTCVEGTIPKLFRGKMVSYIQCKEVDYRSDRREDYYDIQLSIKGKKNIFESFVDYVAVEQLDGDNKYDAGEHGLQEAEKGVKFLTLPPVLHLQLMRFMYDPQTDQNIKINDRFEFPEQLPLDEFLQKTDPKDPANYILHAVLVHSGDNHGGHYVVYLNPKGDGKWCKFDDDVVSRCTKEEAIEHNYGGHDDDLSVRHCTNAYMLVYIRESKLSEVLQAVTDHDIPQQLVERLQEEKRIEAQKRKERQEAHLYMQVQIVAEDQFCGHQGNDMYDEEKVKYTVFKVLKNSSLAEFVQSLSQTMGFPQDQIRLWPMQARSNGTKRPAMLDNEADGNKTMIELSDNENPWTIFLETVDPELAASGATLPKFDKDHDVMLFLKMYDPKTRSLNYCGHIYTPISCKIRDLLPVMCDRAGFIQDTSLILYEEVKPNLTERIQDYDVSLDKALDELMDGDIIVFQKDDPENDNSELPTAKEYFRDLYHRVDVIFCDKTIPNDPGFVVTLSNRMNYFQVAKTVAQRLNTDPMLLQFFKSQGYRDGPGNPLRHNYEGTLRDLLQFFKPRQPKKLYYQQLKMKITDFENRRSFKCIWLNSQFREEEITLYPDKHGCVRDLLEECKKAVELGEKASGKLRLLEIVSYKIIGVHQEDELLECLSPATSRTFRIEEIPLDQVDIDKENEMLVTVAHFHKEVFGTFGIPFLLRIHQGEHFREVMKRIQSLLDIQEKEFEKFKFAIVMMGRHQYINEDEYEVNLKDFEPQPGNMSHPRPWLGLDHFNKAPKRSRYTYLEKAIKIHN

[2] = target: T1, Ubiquitin carboxyl-terminal hydrolase 7; assay: Inhibition of recombinant USP7 catalytic domain (unknown origin) using UbA10 as substrate incubated with substrate for 75 mins followed by compound addition and measured after 1 hr by TR-FRET assay; procedure, shortened: as §1
Target sequence in this assay (Q93009 whole entry, the tested form may be a part): as the sequence (Q93009 whole entry, looked up, the tested form may be a part) above

MGC-803 [3] = assay: Cytotoxicity against human MGC-803 cells incubated for 4 hrs by MTT assay; assay type: functional, cell-based; details: for IC50: MGC-803, 4 h
Procedure, shortened: (§2)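 MTT assay. Compounds were dissolved in DMSO and tested at […] in triplicate. Cells were incubated with MTT at 37 °C for 4 h, the medium was replaced with DMSO, and absorbance was read at 490 nm. IC50 values came from regression.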

BGC-823 [4] = assay: Cytotoxicity against human BGC-823 cells incubated for 4 hrs by MTT assay; assay type: functional, cell-based; procedure, shortened: as §2
BGC-823 [5] = assay: Cytotoxicity against human BGC-823 cells at 50 uM incubated for 4 hrs by MTT assay relative to control; assay type: functional
MGC-803 [6] = assay: Cytotoxicity against human MGC-803 cells at 50 uM incubated for 4 hrs by MTT assay relative to control; assay type: functional
[7] = target: T1, Ubiquitin carboxyl-terminal hydrolase 7; assay: Inhibition of USP7 in human BGC-823 cells assessed as upregulation of p21 protein expression by Western blot analysis; assay type: cell-based
Target sequence in this assay (Q93009 whole entry, looked up, the tested form may be a part): as above

[8] = target: T1, Ubiquitin carboxyl-terminal hydrolase 7; assay: Inhibition of N-terminal His-FLAG-tagged human USP7 (2 to 1102 residues) expressed in baculovirus infected Sf9 cells using Ub-AMC as substrate preincubated with enzyme for 40 mins followed by substrate addition for 30 mins by fluorescence plate reader analysis
Procedure, shortened: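 USP7 activity with a commercial Ub-AMC inhibitor screening kit. Compound working solutions were made in 1X buffer containing 6.5 mM DTT. USP7 was added and preincubated for 40 min at 25 °C. Ub-AMC, diluted 800-fold, was added for 30 min at 25 °C. Fluorescence was read at ex 360/em 460 nm, and IC50 came from regression.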
Target sequence in this assay (Q93009 whole entry, the tested form may be a part): as the sequence (Q93009 whole entry, looked up, the tested form may be a part) above

[9] = target: T1, Ubiquitin carboxyl-terminal hydrolase 7; assay: Inhibition of USP7 in human MGC-803 cells assessed as increase in p21 expression level at 2.5 to 10 uM by Western blot analysis; assay type: cell-based; details: dose 2.5-10 µM
Target sequence in this assay (Q93009 whole entry, looked up, the tested form may be a part): as above

[10] = target: T1, Ubiquitin carboxyl-terminal hydrolase 7; assay: Inhibition of USP7 in human MGC-803 cells assessed as decrease in MDM2 protein level by Western blot analysis; assay type: cell-based; details: time 0.5-7 hrs, TDE = time-dependent effect
Target sequence in this assay (Q93009 whole entry, looked up, the tested form may be a part): as above

[11] = target: T1, Ubiquitin carboxyl-terminal hydrolase 7; assay: Inhibition of USP7 in human MGC-803 cells assessed as increase in p53 expression level at 2.5 to 10 uM by Western blot analysis; assay type: cell-based; details: dose 2.5-10 µM
Target sequence in this assay (Q93009 whole entry, looked up, the tested form may be a part): as above

MGC-803 [12] = assay: Induction of cell cycle arrest in human MGC-803 cells assessed as accumulation of cells at S phase incubated for 72 hrs by propidium iodide staining based flow cytometry; assay type: functional
Procedure, shortened: (§3)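 Cell cycle: MGC-803 cells were treated with various compound concentrations for 72 h, harvested, washed in PBS at 4 °C, and stained with a commercial PI cell-cycle kit following its instructions. DNA content was analysed by flow cytometry.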

[13] = target: T1, Ubiquitin carboxyl-terminal hydrolase 7; assay: Binding affinity to recombinant USP7 (208 to 560 residues) (unknown origin) assessed as dissociation constant by biolayer interferometry
Target sequence in this assay (Q93009 whole entry, the tested form may be a part): as the sequence (Q93009 whole entry, looked up, the tested form may be a part) above

MGC-803 [14] = assay: Induction of cell cycle arrest in human MGC-803 cells assessed as accumulation of cells at G0/G1 phase incubated for 72 hrs by propidium iodide staining based flow cytometry; assay type: functional; procedure, shortened: as §3
MGC-803 [15] = assay: Inhibition of colony formation in human MGC-803 cells after 7 days by crystal violet staining based assay; assay type: functional, cell-based; details: time 7.0 day
Procedure, shortened: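 Clonogenic assay: MGC-803 cells in log phase were seeded at 200 cells per well, allowed to attach for 12 h at 37 °C in 5% CO2, then exposed to the indicated concentrations or to DMSO for 7 days. Colonies were fixed with 4% paraformaldehyde and stained with 0.1% crystal violet for 15 min.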

Question: How did the inhibition [1] turn out when `COc1ccccc1CNc1ccc2c(=O)n(CC3(O)CCN(C(=O)CCc4ccccc4)CC3)cnc2c1` was run?
Answer: 45.9%

Question: For `O=C(c1ccccc1)N1CCC(O)(Cn2cnc3cc(Cl)ccc3c2=O)CC1`, which inhibition [1] is on record?
Answer: 18.6%

Question: `O=C(c1ccc[nH]1)N1CCC(O)(Cn2cnc3cc(Cl)ccc3c2=O)CC1` was tested. Which IC50 [2] did it give?
Answer: > 50 µM

Question: And the inhibition [1]?
Answer: < 50%

Question: With `O=C(c1cccc(Cl)c1Cl)N1CCC(O)(Cn2cnc3cc(Cl)ccc3c2=O)CC1` as the compound, how does the Activity (MGC-803 [3]) read?
Answer: Active

Question: What does the source list for `Nc1cc(Br)ccc1C(=O)N1CCC(O)(Cn2cnc3cc(Cl)ccc3c2=O)CC1`?
Answer: IC50 [2]: 46.3 µM; Activity (BGC-823 [4]): Active; IC50 (MGC-803 [3]): 30 µM; inhibition at 50 µM (BGC-823 [5]): 52%

Question: With `O=C(Cc1ccc(C(F)(F)F)cc1)N1CCC(O)(Cn2cnc3cc(Cl)ccc3c2=O)CC1` as the compound, how does the IC50 [2] read?
Answer: > 50 µM

Question: `O=C(c1ccc(O)cc1)N1CCC(O)(Cn2cnc3cc(Cl)ccc3c2=O)CC1` was tested. Which Activity (BGC-823 [4]) did it give?
Answer: Active

Question: And the Activity (MGC-803 [3])?
Answer: Active

Question: What does the source list for `O=C(CCc1ccccc1)N1CCC(O)(Cn2cnc3cc(NCc4ccccc4Cl)ccc3c2=O)CC1`?
Answer: inhibition at 50 µM (MGC-803 [6]): 86.7%; IC50 (BGC-823 [4]; BGC-823, 4 h): 43.1 µM; IC50 (MGC-803 [3]): 29.7 µM; inhibition [1]: 49.1%; inhibition at 50 µM (BGC-823 [5]): 58.2%

Question: With `O=C(CCc1ccccc1)N1CCC(O)(Cn2cnc3cc(Br)ccc3c2=O)CC1` as the compound, how does the IC50 [2] read?
Answer: 27.4 µM

Question: Which IC50 [2] does the source give for `O=C(CCc1ccccc1)N1CCC(O)(Cn2cnc3cc(NCc4ccco4)ccc3c2=O)CC1` here?
Answer: 9.8 µM

Question: Which inhibition [1] does the source give for `O=C(c1cccc(Br)c1)N1CCC(O)(Cn2cnc3cc(Cl)ccc3c2=O)CC1` here?
Answer: 42.2%

Question: For `O=C(c1ccccn1)N1CCC(O)(Cn2cnc3cc(Cl)ccc3c2=O)CC1`, which IC50 [2] is on record?
Answer: > 50 µM

Question: And the inhibition [1]?
Answer: < 50%

Question: `O=C(CCc1ccccc1)N1CCC(O)(Cn2cnc3cc(NCCN4CCCCC4)ccc3c2=O)CC1` was tested. Which IC50 [2] did it give?
Answer: 37 µM

Question: Which results are given for `CC(CC(=O)N1CCC(O)(Cn2cnc3cc(NCCN(C)C)ccc3c2=O)CC1)c1ccccc1` (stereo not given)?
Answer: IC50 [2]: 1.54 µM; inhibition [7]: Dose-Dependent Effect; IC50 [8]: 0.595 µM

Question: For `O=C(CCc1ccccc1)N1CCC(O)(Cn2cnc3cc(NCCO)ccc3c2=O)CC1`, which IC50 [2] is on record?
Answer: 16.4 µM

Question: What does the source list for `CN(C)CCNc1ccc2c(=O)n(CC3(O)CCN(C(=O)CCc4ccccc4)CC3)cnc2c1`?
Answer: IC50 [2]: 5.98 µM; inhibition [7]: Dose-Dependent Effect

Question: How did the inhibition [1] turn out when `O=C(c1ccc([N+](=O)[O-])cc1)N1CCC(O)(Cn2cnc3cc(Cl)ccc3c2=O)CC1` was run?
Answer: 58.3%

Question: Which results are given for `O=C(c1cccnc1)N1CCC(O)(Cn2cnc3cc(Cl)ccc3c2=O)CC1`?
Answer: IC50 [2]: > 50 µM; inhibition [1]: < 50%

Question: How did the Activity (MGC-803 [3]) turn out when `Nc1cc(Cl)ccc1C(=O)N1CCC(O)(Cn2cnc3cc(Cl)ccc3c2=O)CC1` was run?
Answer: Active

Question: What about the inhibition [1] of the same compound?
Answer: 46.5%

Question: `CC(CC(=O)N1CCC(O)(Cn2cnc3cc(Cl)ccc3c2=O)CC1)c1ccccc1` (stereo not given) was tested. Which IC50 [2] did it give?
Answer: 6.79 µM

Question: For `Cc1ccc(S(=O)(=O)N2CCC(O)(Cn3cnc4cc(Cl)ccc4c3=O)CC2)cc1`, which inhibition [1] is on record?
Answer: 0.8%

Question: For `CC(CC(=O)N1CCC(O)(Cn2cnc3cc(NCCN4CCCC4)ccc3c2=O)CC1)c1ccccc1` (stereo not given), which inhibition [7] is on record?
Answer: Dose-Dependent Effect

Question: How did the inhibition [1] turn out when `O=C(COc1ccccc1)N1CCC(O)(Cn2cnc3cc(Cl)ccc3c2=O)CC1` was run?
Answer: 22.7%

Question: For `O=C(CCc1ccccc1)N1CCC(O)(Cn2cnc3cc(NCc4ccc(Cl)cc4)ccc3c2=O)CC1`, which inhibition [1] is on record?
Answer: 49.9%

Question: How did the inhibition [1] turn out when `O=C(c1ccccc1[N+](=O)[O-])N1CCC(O)(Cn2cnc3cc(Cl)ccc3c2=O)CC1` was run?
Answer: 4.29%

Question: For `O=C(Cc1cccc2ccccc12)N1CCC(O)(Cn2cnc3cc(Cl)ccc3c2=O)CC1`, which IC50 [2] is on record?
Answer: > 50 µM

Question: For `O=C(COc1cccc2ccccc12)N1CCC(O)(Cn2cnc3cc(Cl)ccc3c2=O)CC1`, which Activity (BGC-823 [4]) is on record?
Answer: Active

Question: And the Activity (MGC-803 [3])?
Answer: Active

Question: And the inhibition [1]?
Answer: 9.83%

Question: With `O=C(/C=C/c1ccccc1)N1CCC(O)(Cn2cnc3cc(Cl)ccc3c2=O)CC1` as the compound, how does the inhibition [1] read?
Answer: 32.6%

Question: With `O=C(CCc1ccccc1)N1CCC(O)(Cn2cnc3cc(NCCN4CCCC4)ccc3c2=O)CC1` as the compound, how does the inhibition [9] read?
Answer: Active

Question: What about the inhibition [10] of the same compound?
Answer: Tde

Question: And the inhibition at 50 µM (MGC-803 [6])?
Answer: 31%

Question: And the IC50 [2]?
Answer: 4.86 µM

Question: What about the inhibition [11] of the same compound?
Answer: Active

Question: What about the Activity (MGC-803 [12]) of the same compound?
Answer: Active

Question: What about the Kd [13] of the same compound?
Answer: 77 µM

Question: What about the inhibition at 50 µM (BGC-823 [5]) of the same compound?
Answer: 28.4%

Question: What about the IC50 [8] of the same compound?
Answer: 5.05 µM

Question: And the Activity (MGC-803 [14])?
Answer: Active

Question: What about the inhibition (MGC-803 [15]) of the same compound?
Answer: Active

Question: For `O=C(CCc1ccccc1)N1CCC(O)(Cn2cnc3cc(NCCc4ccccc4)ccc3c2=O)CC1`, which IC50 [2] is on record?
Answer: 15.3 µM

Question: And the Activity (BGC-823 [4])?
Answer: Active

Question: What about the IC50 (MGC-803 [3]) of the same compound?
Answer: 32.1 µM

Question: What about the inhibition at 50 µM (BGC-823 [5]) of the same compound?
Answer: 54%

Question: How did the inhibition at 50 µM (MGC-803 [6]) turn out when `O=C(CCc1ccccc1)N1CCC(O)(Cn2cnc3cc(Cl)ccc3c2=O)CC1` was run?
Answer: 31.4%

Question: What about the IC50 [2] of the same compound?
Answer: 23.1 µM

Question: What about the Activity (BGC-823 [4]) of the same compound?
Answer: inactive

Question: What about the Activity (MGC-803 [3]) of the same compound?
Answer: inactive

Question: And the inhibition at 50 µM (BGC-823 [5])?
Answer: 8.45%
